From ChEMBL document CHEMBL1144880, “Identification of phenylisoxazolines as novel and viable antibacterial agents active against Gram-positive pathogens” (J Med Chem, 2003)
In brackets after ≈: the same amount, converted by molar mass.

Assays:
[1] = Harmonic mean apparent terminal disposition half-life [t1/2beta (h)] in Male Sprague-Dawley Rat at dose 10 (mg/kg iv); assay type: ADME, organism-based; conditions: in vivo, read-out: T1/2 beta (converted)
Summary of the method: (§1)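 Male Sprague-Dawley rats dosed intravenously or orally. Intact compound measured in plasma by HPLC-UV after protein-precipitation sample preparation. Half-life reported as harmonic mean apparent terminal disposition half-life. Bioavailability is absolute oral bioavailability. Some comparator values are archival data.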

[2] = Oral bioavailability in rat (Sprague-Dawley) (male) (dose 10 mg/kg i.v.); assay type: ADME, organism-based; conditions: in vivo; summary of the method: as §1
[3] = Oral bioavailability in rat (Sprague-Dawley) (male) (dose 25 mg/kg p.o.); assay type: ADME, organism-based; conditions: in vivo; summary of the method: as §1
[4] = Cmax value in Male Sprague-Dawley Rat at dose 10 (mg/kg iv); assay type: ADME, organism-based; design: dose 10 mg/kg, route intravenous; conditions: in vivo; summary of the method: as §1
[5] = Plasma clearance in Male Sprague-Dawley Rat (10 mg/kg iv); assay type: ADME, organism-based; summary of the method: as §1
[6] = species on record: Rattus norvegicus; experiment: Compound was evaluated for metabolic stability via In vitro Rat 5E6 cell at 50 uM concentration; assay type: functional
[7] = Volume distribution in Male Sprague-Dawley Rat (10 mg/kg iv); assay type: ADME, organism-based; conditions: in vivo, read-out: Vss
Summary of the method: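 Male Sprague-Dawley rats given the compound intravenously. Intact compound in plasma was measured by HPLC-UV after protein-precipitation sample preparation.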

[8] = Tmax value in Male Sprague-Dawley Rat at dose 25 (mg/kg po) [tmax (h)]; assay type: ADME, organism-based; conditions: in vivo; summary of the method: as §1
[9] = Cmax value in Male Sprague-Dawley Rat at dose 25 (mg/kg po); assay type: ADME, organism-based; design: dose 25 mg/kg, route oral; conditions: in vivo; summary of the method: as §1
[10] = system: Haemophilus influenzae; experiment: In vitro minimum inhibitory concentration (MIC) against Haemophilus influenzae UC30063; assay type: functional
Summary of the method: (§2)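 MIC determined by standard broth microdilution, defined as the lowest drug concentration (µg/mL) inhibiting visible growth.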

[11] = system: Escherichia coli; experiment: In vitro minimum inhibitory concentration (MIC) against Escherichia coli UC6674; assay type: functional; summary of the method: as §2
[12] = system: Staphylococcus epidermidis; experiment: In vitro minimum inhibitory concentration (MIC) against Staphylococcus epidermidis UC12084; assay type: functional; summary of the method: as §2
[13] = system: Moraxella catarrhalis; experiment: In vitro minimum inhibitory concentration (MIC) against Moraxella catarrhalis UC30610; assay type: functional; summary of the method: as §2

Row | half-life [1] [min] | F [2] [%] | bioavailability [3] [%] | Cmax [4] [ng/mL] | clearance [5] [mL/min/kg] | Vd [7] [L/kg] | Cmax [9] [ng/mL] | Compound | Remaining at 40 min [6] [%] | Tmax [8] [min] | MIC [10] [µg/mL] | MIC [11] [µg/mL] | MIC [12] [µg/mL] | MIC [13] [µg/mL]
1 | 57.6 | 100 | 56 | 20800 | 24.9 | 0.99 | 2260 | CC(=O)NC[C@H]1CN(c2ccc(N3CCN(C(=O)CO)CC3)c(F)c2)C(=O)O1 [EPEREZOLID] | 102 | 79.8 | – | – | – | –
2 | – | – | – | – | – | – | – | CC(=O)NC[C@H]1CN(c2ccc(N3CCOCC3)c(F)c2)C(=O)O1 [LINEZOLID] | 97 | 18.6 | 16 (≈ 47.4 µM) | > 32 | 1 (≈ 2.96 µM) | 8 (≈ 23.7 µM)
